Publication PMC3983339 (Journal of Medicinal Chemistry, 2014)

How the values were obtained:
PRMT1 [1] = target: T1, PRMT1 (Rattus norvegicus, UniProt Q63009); experiment: radiometric P81 filter binding assay, PRMT1; assay type: biochemical; details: for inhibition at 20 µM: read-out: inhibition of PRMT1
PRMT5 = PRMT5 (Homo sapiens, UniProt O14744); experiment: radiometric P81 filter binding assay, PRMT5; assay type: biochemical; details: initial screening at 20 μM compound
Summary of the method: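 HA-PRMT5 was co-expressed with WDR77 in HEK293T cells and purified on HA-peptide agarose by peptide elution. Reactions at 30 °C used 50 mM HEPES pH 8.0, 50 mM NaCl, 1 mM EDTA, 0.5 mM DTT, with 0.5 μM [3H]SAM and 1 μM H4(1–20) peptide. Test compound at 20 μM was preincubated with enzyme and [3H]SAM for 5 min at room temperature, then peptide was added to start the reaction. Mixtures were spotted on P81 paper, washed with 50 mM NaHCO3 pH 9.0, and counted by scintillation. Controls lacked inhibitor, or both peptide and inhibitor.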

CMY cells = experiment: CellTiter-Glo cell viability, CMY cells; assay type: cell-based; details: 20 μM, compared with HEL, Jurkat, HL-60
Summary of the method: (§1)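 Leukemia cell lines were grown in RPMI plus 10% FBS and seeded at 1000–1500 cells per well. Cultures received 20 μM test compound or an equal amount of DMSO. CellTiter-Glo reagent was added at 0, 24, 48 and 72 h after treatment, and luminescence was read. Viability is expressed as viable cells in the treated group as a percentage of the DMSO control.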

leukemia cell lines = experiment: CellTiter-Glo cell viability, panel of leukemia cell lines; assay type: cell-based; details: 10 different leukemia cell lines, 20 μM, 3 consecutive days
PRMT1 [2] = target: T1, PRMT1; experiment: competitive fluorescence anisotropy binding assay; details: 524 nm, 0.2 μM H4-FL, 2.0 μM PRMT1, increasing compound concentration
Summary of the method: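 Recombinant His6-PRMT1 was expressed in E. coli BL21(DE3) and Ni-NTA purified. 0.2 μM fluorescein-H4(1–20) and 2 μM PRMT1 were mixed, then test compound was titrated in until anisotropy levelled off. Excitation was 498 nm and emission 524 nm. Anisotropy from several scans was plotted against inhibitor concentration.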

MOLM-13 cells = experiment: CellTiter-Glo cell viability, MOLM-13 cells; assay type: cell-based; details: 20 μM, compared with HEL, Jurkat, HL-60
Summary of the method: as §1

PRMT1 [3] = target: T1, PRMT1; experiment: steady-state kinetic analysis of PRMT1 inhibition; assay type: biochemical; details: for Ki: Kis
HEL cells = experiment: CellTiter-Glo cell viability, HEL cells; assay type: cell-based; details: HEL cells (JAK2V617F), 20 μM, 3 days
Summary of the method: as §1

[4] = test system: intracellular PRMT1 activity (GFP-ALY methylation) in 293T cells; experiment: GFP-ALY methylation in 293T cells; assay type: cell-based, human
Summary of the method: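 A stable 293T line expressing GFP-ALY, kept in DMEM plus 10% FBS, was exposed to 20 μM test compound for 15 h. Cells were lysed on ice for 30 min in H buffer (150 mM NaCl, 20 mM Tris pH 7.8, 1% NP-40, phosphatase/protease inhibitors, 1 mM DTT) and cleared at 12000g for 20 min. GFP-ALY was pulled down on GFP antibody beads and analysed by SDS–PAGE and ASYM24 Western blot with chemiluminescence detection.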

CHRF-288-11 cells = experiment: CellTiter-Glo cell viability, CHRF-288-11 cells; assay type: cell-based; details: 20 μM, compared with HEL, Jurkat, HL-60
Summary of the method: as §1

[5] = varied H4-20, [3H]AdoMet fixed at 3 μM

T1 sequence (Q63009 whole entry): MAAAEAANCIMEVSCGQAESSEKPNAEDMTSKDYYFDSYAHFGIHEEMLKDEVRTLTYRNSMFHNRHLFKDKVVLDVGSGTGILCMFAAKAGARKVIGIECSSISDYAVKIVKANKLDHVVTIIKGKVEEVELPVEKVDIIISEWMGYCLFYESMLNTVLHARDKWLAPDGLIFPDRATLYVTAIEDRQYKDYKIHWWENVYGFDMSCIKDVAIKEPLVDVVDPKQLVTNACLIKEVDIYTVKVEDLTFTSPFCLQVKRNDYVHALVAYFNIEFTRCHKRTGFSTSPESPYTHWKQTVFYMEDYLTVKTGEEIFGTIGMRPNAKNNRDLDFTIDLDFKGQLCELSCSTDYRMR
Chain of PRMT5 (O14744 whole entry, species assumed): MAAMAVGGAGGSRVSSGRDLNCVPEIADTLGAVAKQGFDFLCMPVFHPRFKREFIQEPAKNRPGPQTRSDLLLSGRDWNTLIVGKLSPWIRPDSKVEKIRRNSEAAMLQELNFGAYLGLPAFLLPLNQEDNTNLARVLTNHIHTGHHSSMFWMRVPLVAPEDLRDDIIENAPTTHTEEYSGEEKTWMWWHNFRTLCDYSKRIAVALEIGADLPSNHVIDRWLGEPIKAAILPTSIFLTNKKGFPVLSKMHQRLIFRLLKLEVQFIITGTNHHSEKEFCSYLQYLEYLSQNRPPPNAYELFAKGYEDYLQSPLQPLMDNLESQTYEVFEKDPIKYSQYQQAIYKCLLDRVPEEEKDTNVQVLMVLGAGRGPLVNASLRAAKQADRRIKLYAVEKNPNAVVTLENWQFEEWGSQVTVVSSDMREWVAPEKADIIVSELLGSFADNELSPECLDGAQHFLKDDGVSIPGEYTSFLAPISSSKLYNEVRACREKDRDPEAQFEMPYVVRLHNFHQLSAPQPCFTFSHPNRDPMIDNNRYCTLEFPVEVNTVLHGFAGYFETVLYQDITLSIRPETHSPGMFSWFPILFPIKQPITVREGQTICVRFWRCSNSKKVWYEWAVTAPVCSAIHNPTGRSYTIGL
Chain of PRMT5 (Q9BQA1 whole entry partner, species assumed): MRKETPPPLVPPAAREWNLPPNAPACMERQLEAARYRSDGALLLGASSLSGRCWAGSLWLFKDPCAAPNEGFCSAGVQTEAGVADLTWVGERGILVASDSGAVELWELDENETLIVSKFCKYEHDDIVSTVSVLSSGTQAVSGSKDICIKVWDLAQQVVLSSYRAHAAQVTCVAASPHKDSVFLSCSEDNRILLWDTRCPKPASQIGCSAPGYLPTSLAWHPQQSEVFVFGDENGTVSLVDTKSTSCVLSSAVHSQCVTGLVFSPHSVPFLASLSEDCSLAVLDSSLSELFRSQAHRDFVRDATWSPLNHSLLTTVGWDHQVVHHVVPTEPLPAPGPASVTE

| SMILES | inhibition at 20 µM (PRMT1 [1]) [%] | inhibition of PRMT1 (PRMT1 [1]; initial screening at 20 μM compound) | inhibition of PRMT5 (PRMT5) | sensitivity of cell growth versus other cell lines (CMY cells) | cell growth (leukemia cell lines) | fluorescence anisotropy plateau of H4-FL and PRMT1 mixture (PRMT1 [2]) | sensitivity of cell growth versus other cell lines (MOLM-13 cells) | Ki (PRMT1 [3]; [5]) [µM] | Ki (PRMT1 [3]; varied [3H]SAM, H4-20 fixed at 15 μM) [µM] | Kis smaller than Kii (PRMT1 [3]; varied H4-20) | Kii (PRMT1 [3]; [5]) [µM] | cell growth (HEL cells) | level of methylated GFP-ALY protein ([4]; 293T cells, 20 μM, 15 h, ASYM24 antibody) | cell membrane permeability ([4]; inferred from inhibition of cellular PRMT1 activity in 293T cells) | sensitivity of cell growth versus other cell lines (CHRF-288-11 cells) |
| --- | --- | --- | --- | --- | --- | --- | --- | --- | --- | --- | --- | --- | --- | --- | --- |
| N=C(N)c1ccc(-c2ccc(-c3ccc(OCCCCCCCCOc4ccc(-c5ccc(-c6ccc(C(=N)N)cc6)o5)cc4)cc3)o2)cc1 [Compound 2] | > 85 |  |  |  |  |  |  |  |  |  |  |  |  |  |  |
| N=C(N)c1ccc(-c2ccc(-c3ccc(C(=N)N)c(F)c3)o2)cc1F [Compound 21] |  | very weak activity | very weak activity |  |  |  |  |  |  |  |  |  |  |  |  |
| N=C(N)c1ccc(-c2ccc(-c3ccc(C(=N)N)cc3)o2)cc1 [Compound 1, 2,5-bis(4-amidinophenyl)furan] | > 75 |  |  | more sensitive | inhibited cell growth for most of the leukemia cell lines | about 0.055 | more sensitive | 2.6 | 16 | about 14 fold | 38 | except HEL cells | significantly reduced | permeable to cell membrane | more sensitive |
